Source: ChEMBL document CHEMBL4028864 (J Med Chem, 2017)

Assays:
[1] = Half life in rat liver microsome preincubated for 5 mins followed by NADPH addition by LC-MS/MS analysis; type: ADME; conditions: liver microsomes
Histone deacetylase 9 = Histone deacetylase 9 (Homo sapiens, UniProt Q9UKV0); test: Inhibition of HDAC9 (unknown origin) at 10 uM in presence of ATP relative to control
Outline: (§1)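 HDAC enzyme inhibition was run by a contract laboratory.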

TAMH = test: cells; type: ADME, cell-based; conditions: Mus musculus, 24 h
Histone deacetylase 1 = Histone deacetylase 1 (Homo sapiens, UniProt Q13547); test: Inhibition of C-terminal FLAG His tagged full length human recombinant HDAC1 (1 to 482 residues) expressed in baculovirus infected sf21 cells using RHKKAc as substrate in presence of ATP
[2] = biological target: Tyrosine-protein kinase JAK2 (Homo sapiens, UniProt O60674); test: Inhibition of human JAK2 using poly[Glu:Tyr] as substrate in presence of [gamma-33P]-ATP
[3] = biological target: Non-receptor tyrosine-protein kinase TYK2 (Homo sapiens, UniProt P29597); test: Inhibition of human TYK2 using KKSRGDYMTMQIG as substrate in presence of [gamma-33P]-ATP
Outline: (§2)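 Kinase inhibition was tested by radiometric "Hotspot" profiling at a contract laboratory with 10 μM ATP.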

[4] = biological target: Receptor-type tyrosine-protein kinase FLT3 (Homo sapiens) (UniProt P36888); test: Inhibition of human FLT3 using EAIYAAPFAKKK as substrate at 1 uM in presence of [gamma-33P]-ATP relative to control; outline: as §2
[5] = biological target: SRSF protein kinase 3 (Homo sapiens) (UniProt Q9UPE1); test: Inhibition of wild type human SRPK3 (P41 to P567 residues) expressed in bacterial cells assessed as residual activity at 1 uM by KINOMEscan assay relative to control; type: cell-based
[6] = biological target: Rho-associated protein kinase 2 (Homo sapiens) (UniProt O75116); test: Inhibition of wild type human ROCK2 (M1 to T431 residues) expressed in mammalian cells assessed as residual activity at 1 uM by KINOMEscan assay relative to control; type: cell-based
[7] = biological target: Histone deacetylase 3/Nuclear receptor corepressor 2 (HDAC3/NCoR2) (Homo sapiens, UniProt O15379); test: Inhibition of human recombinant HDAC3 (1 to 428 residues)/N-terminal GST-tagged NCOR2 (395 to 489 residues) expressed in Baculovirus infected insect cells in presence of ATP; outline: as §1
Histone deacetylase 5 = Histone deacetylase 5 (Homo sapiens, UniProt Q9UQL6); test: Inhibition of C-terminal His tagged human recombinant HDAC5 (657 to 1123 residues) expressed in Baculovirus infected insect cells in presence of ATP; outline: as §1
MCF7 = test: cells; type: functional, cell-based; conditions: Homo sapiens, MCF7, 72 h
PC-3 = test: cells; type: functional, cell-based; conditions: Homo sapiens, PC-3, 72 h
HEL 92.1.7 = test: cells; type: functional, cell-based; conditions: Homo sapiens, HEL 92.1.7, 36 h
Jurkat = test: cells; type: functional, cell-based; conditions: Homo sapiens
KMS-12-BM = test: cells; type: functional, cell-based; conditions: Homo sapiens, 48 h
OPM-2 = test: Antiproliferative activity against human OPM2 cells after 48 hrs by CellTiter-Glo luminescent assay; type: functional, cell-based; conditions: OPM-2, 48 h
cells = type: functional, cell-based; conditions: Homo sapiens, XG6, 48 h
KG-1 = test: cells; type: functional, cell-based; conditions: Homo sapiens, KG-1, 48 h
MOLM-14 [8] = test: cells; type: functional, cell-based; conditions: Homo sapiens, MOLM-14, 48 h
MV4-11 = test: cells; type: functional, cell-based; conditions: Homo sapiens, MV4-11, 48 h
[9] = Terminal half life in Wistar rat at 1 mg/kg, iv by LC-MS/MS analysis; type: ADME, organism-based; conditions: in vivo, read-out: beta t1/2 (converted)
Outline: (§3)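 Wistar rats given a single 1 mg/kg iv dose. Plasma concentration–time profiles were plotted as mean ± SEM and sampled through 24 h postdose. Values were taken from the iv profile.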

[10] = Volume of distribution at steady state in Wistar rat at 1 mg/kg, iv by LC-MS/MS analysis; type: ADME, organism-based; conditions: in vivo, read-out: Vdss; outline: as §3
[11] = Terminal half life in Wistar rat at 5 mg/kg, po administered via gavage by LC-MS/MS analysis; type: ADME, organism-based; conditions: in vivo, read-out: beta t1/2 (converted)
Outline: (§4)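 Wistar rats given a single 5 mg/kg oral dose. Plasma concentration–time profiles were plotted as mean ± SEM and sampled through 24 h postdose.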

[12] = Tmax in Wistar rat at 5 mg/kg, po administered via gavage by LC-MS/MS analysis; type: ADME, organism-based; conditions: in vivo; outline: as §4
[13] = AUC (0 to infinity) in Wistar rat at 5 mg/kg, po administered via gavage by LC-MS/MS analysis; type: ADME, organism-based; parameters: dose 5 mg/kg, time infinity, route oral; conditions: in vivo; outline: as §4
MOLM-14 [14] = test: Induction of apoptosis in human MOLM14 cells assessed as increase in cleaved PARP level at 1 to 6 uM after 24 hrs by immunoblotting analysis; type: functional, cell-based
Outline: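 KMS-12-BM and MOLM-14 cells were treated for 24 h and then lysed. Cleaved PARP was detected by immunoblotting.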

Plasma = test: Drug uptake in Wistar rat plasma at 5 mg/kg, po administered via gavage or 1 mg/kg, iv up to 2 hrs by LC-MS/MS analysis; type: ADME, organism-based; conditions: in vivo
Outline: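 Wistar rats dosed once at 5 mg/kg po or 1 mg/kg iv. Plasma levels were followed as mean ± SEM over 24 h postdose and checked against the limit of quantitation at each time point.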

Chain of Histone deacetylase 3/Nuclear receptor corepressor 2 (HDAC3/NCoR2) (O15379 whole entry, the tested form may be a part): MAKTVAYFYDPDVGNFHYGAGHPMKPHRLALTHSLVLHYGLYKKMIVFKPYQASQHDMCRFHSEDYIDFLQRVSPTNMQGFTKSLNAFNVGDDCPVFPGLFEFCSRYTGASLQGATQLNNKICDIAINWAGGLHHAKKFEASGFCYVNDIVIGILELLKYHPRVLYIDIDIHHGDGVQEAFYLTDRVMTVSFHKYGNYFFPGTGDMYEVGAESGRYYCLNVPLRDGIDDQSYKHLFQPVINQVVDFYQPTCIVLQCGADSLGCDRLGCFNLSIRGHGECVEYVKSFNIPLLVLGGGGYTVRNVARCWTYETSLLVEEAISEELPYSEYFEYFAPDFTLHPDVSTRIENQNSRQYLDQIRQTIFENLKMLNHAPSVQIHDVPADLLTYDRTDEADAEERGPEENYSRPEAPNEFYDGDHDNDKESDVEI
Chain of Histone deacetylase 3/Nuclear receptor corepressor 2 (HDAC3/NCoR2) (Q9Y618 whole entry, further chain, the tested form may be a part): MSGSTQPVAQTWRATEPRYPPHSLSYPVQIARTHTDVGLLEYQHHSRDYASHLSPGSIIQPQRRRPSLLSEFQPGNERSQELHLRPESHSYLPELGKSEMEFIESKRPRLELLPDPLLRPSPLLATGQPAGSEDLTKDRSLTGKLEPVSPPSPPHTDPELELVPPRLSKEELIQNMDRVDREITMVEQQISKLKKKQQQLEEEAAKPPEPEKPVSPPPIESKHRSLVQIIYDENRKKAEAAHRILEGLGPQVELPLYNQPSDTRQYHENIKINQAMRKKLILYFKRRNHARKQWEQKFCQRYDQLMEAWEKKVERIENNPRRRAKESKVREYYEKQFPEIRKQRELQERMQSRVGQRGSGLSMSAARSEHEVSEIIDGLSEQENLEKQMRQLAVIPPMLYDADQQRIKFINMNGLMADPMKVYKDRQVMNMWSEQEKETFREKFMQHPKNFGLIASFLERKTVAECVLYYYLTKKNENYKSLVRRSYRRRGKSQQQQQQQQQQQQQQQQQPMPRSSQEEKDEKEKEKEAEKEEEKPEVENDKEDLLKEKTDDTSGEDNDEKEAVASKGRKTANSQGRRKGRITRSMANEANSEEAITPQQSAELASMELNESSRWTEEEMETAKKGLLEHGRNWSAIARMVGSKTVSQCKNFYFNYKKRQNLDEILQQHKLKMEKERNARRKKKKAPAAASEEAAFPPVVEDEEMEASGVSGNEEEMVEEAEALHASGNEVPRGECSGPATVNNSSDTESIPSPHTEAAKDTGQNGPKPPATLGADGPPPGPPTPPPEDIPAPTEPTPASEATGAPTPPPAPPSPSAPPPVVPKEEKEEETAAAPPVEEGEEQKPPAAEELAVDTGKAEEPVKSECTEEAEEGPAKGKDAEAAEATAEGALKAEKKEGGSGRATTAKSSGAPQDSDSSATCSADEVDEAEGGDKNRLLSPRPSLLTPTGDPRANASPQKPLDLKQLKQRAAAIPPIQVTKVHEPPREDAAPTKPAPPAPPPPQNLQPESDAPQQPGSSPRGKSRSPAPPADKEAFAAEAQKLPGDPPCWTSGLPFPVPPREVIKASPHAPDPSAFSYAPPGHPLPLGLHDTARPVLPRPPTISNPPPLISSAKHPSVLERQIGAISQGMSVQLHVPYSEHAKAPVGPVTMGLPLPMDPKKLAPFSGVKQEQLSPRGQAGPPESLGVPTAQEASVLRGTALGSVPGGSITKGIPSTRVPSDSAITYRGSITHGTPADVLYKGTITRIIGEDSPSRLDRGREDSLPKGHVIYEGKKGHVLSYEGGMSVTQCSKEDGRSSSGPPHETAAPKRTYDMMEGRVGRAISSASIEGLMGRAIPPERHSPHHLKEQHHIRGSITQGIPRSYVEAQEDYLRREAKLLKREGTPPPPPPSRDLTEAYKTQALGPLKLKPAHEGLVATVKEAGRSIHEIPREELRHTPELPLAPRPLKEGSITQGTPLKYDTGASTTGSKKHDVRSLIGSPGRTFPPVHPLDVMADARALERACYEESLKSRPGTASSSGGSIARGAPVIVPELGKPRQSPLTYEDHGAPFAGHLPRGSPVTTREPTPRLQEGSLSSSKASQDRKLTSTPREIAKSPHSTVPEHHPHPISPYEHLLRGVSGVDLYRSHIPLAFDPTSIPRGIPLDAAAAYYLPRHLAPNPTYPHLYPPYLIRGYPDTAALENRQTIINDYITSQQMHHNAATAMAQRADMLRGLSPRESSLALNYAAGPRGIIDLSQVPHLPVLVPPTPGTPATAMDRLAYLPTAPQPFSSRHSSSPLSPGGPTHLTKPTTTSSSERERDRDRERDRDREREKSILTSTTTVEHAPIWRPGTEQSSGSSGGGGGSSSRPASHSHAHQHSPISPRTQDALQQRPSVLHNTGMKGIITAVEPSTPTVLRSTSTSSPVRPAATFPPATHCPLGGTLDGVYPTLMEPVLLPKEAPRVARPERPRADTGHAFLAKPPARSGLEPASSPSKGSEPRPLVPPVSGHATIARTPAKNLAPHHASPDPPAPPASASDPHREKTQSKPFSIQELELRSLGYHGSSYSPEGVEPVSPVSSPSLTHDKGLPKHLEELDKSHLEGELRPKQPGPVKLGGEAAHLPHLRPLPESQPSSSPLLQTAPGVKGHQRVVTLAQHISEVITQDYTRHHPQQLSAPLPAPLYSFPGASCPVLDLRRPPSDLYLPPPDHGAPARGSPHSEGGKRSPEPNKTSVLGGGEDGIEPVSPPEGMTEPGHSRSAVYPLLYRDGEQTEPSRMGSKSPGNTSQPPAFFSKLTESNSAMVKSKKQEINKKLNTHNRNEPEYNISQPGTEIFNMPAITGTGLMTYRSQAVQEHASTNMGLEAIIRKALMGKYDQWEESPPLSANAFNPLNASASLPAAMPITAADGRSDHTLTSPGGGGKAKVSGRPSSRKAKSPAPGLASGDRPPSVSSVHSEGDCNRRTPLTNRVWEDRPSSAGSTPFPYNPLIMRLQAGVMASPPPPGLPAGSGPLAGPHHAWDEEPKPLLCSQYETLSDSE
Chain of Histone deacetylase 1 (Q13547 whole entry, the tested form may be a part): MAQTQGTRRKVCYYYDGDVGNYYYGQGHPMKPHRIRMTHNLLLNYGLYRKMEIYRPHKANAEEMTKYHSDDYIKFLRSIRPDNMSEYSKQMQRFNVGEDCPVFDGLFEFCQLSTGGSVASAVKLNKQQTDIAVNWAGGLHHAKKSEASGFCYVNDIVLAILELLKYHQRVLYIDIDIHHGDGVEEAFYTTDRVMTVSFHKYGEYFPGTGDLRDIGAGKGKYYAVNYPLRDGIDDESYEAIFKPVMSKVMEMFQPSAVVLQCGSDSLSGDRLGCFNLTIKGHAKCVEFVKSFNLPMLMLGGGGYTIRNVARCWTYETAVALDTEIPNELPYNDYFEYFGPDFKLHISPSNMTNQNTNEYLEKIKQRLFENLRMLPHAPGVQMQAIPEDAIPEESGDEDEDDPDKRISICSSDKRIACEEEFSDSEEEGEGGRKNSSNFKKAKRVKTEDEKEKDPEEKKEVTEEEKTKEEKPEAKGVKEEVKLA
Chain of Rho-associated protein kinase 2 (Homo sapiens) (O75116 whole entry, looked up, the tested form may be a part): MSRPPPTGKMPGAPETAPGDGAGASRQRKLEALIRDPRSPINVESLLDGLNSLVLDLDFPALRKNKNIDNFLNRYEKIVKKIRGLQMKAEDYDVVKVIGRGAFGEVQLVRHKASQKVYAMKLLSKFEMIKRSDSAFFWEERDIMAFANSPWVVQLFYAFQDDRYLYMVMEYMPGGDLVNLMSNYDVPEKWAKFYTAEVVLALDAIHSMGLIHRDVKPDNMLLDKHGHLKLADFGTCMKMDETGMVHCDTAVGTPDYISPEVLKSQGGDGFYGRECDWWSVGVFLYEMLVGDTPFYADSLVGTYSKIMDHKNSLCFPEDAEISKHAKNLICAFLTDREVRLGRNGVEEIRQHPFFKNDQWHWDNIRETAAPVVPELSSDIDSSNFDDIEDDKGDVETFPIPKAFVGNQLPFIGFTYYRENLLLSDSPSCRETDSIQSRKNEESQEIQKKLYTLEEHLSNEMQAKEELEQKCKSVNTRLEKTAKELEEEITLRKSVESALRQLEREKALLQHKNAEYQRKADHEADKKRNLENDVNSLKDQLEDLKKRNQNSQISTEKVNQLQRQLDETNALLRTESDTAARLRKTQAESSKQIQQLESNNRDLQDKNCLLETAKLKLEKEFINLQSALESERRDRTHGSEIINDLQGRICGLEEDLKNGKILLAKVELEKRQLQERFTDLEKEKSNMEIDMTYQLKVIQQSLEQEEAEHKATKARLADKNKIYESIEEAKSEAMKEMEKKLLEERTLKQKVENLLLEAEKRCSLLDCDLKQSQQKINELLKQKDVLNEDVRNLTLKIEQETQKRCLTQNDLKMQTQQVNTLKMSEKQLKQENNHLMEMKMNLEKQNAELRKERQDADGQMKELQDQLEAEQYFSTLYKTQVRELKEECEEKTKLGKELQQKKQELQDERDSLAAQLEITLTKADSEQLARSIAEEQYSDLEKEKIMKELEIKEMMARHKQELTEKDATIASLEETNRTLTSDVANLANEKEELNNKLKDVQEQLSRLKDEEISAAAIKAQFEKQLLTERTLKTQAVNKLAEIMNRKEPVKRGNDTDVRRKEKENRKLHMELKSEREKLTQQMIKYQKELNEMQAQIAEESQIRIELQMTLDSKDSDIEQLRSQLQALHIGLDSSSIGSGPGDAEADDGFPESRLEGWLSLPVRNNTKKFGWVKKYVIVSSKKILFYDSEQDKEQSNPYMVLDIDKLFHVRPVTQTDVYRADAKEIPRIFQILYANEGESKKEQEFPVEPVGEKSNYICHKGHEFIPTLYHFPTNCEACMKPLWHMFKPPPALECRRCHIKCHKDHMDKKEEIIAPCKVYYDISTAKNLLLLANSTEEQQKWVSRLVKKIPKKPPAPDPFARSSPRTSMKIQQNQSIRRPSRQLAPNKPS

O=C(CCCCCCn1cc(-c2ncnc3[nH]ccc23)cn1)NO
half-life [1]: > 200 min | inhibition (Histone deacetylase 9): 30% | IC50 (TAMH): 4630 nM | IC50 (Histone deacetylase 1): 6.9 nM | IC50 [2]: 75 nM | IC50 [3]: 188 nM | inhibition [4]: 27% | Activity [5]: 18% | Activity [6]: 29% | IC50 [7]: 3.9 nM | IC50 (Histone deacetylase 5): 10500 nM | IC50 (MCF7): 840 nM | IC50 (PC-3): 2410 nM | IC50 (HEL 92.1.7): 1330 nM | IC50 (Jurkat): 470 nM | IC50 (KMS-12-BM): 2020 nM | IC50 (OPM-2): 2160 nM | IC50 (cells): 2010 nM | IC50 (KG-1): 150 nM | IC50 (MOLM-14 [8]): 740 nM | IC50 (MV4-11): 460 nM | half-life [9]: 21 min | Vd [10]: 1.49 L/kg | half-life [11]: 34.8 min | Tmax [12]: 4.98 min | AUC(0-inf) [13]: 12.3 ng·h/mL | Activity (MOLM-14 [14]): Dose-dependent effect | Drug uptake (Plasma): Active
